Consider 5 compounds from ChEMBL document CHEMBL1123956, “Nitrosoureido nucleosides as potential inhibitors of nucleotide biosynthesis” (J Med Chem, 1988).

“And” between values parts separate entries of the source, which are not always exact repeats. Equal entries are not always repeated.

For data set [1], the system named is L1210. Briefly: Inhibition of proliferation of L1210 cells. Format: functional, cell-based. The conditions noted are these: Mus musculus, read-out: I50. The method, boiled down:
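L1210 cells in suspension culture with drug for 48 h. I50 was the concentration giving 50% inhibition of proliferation relative to controls.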

In another data set the test system is Mus musculus. The data set is described as follows: Percent increase in life span of p388 leukemia induced mice was determined at a dose of 200 mg/kg upon ip administration on days 1-5. Conditions: route intraperitoneal. Format: functional. The method, boiled down: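 Mice implanted with 10⁶ P388 leukemia cells were dosed intraperitoneally once daily on days 1-5 after implant. Activity is expressed as % increase in life span, and 30-day survivors were recorded.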

For another data set, the system named is HEp-2. The data set is described as follows: Inhibition of colony formation of H.Ep-2 cells. Format: functional, cell-based. Conditions: Homo sapiens, read-out: I50. The method, boiled down:
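H.Ep.-2 cells exposed to drug over a 12-day period. Colony formation was scored against untreated controls, and I50 was taken as the concentration giving 50% inhibition.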

Data set [2] can be described thus: (§1) Half life was measured at pH 7. Format: ADME. The method, boiled down:
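Stability in pH 7 buffer, followed by HPLC; reported as half-life. The method is taken from an earlier paper.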

A short description of data set [3]: as §1. Format: ADME. The method, boiled down:
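Stability in pH 7 buffer, with decomposition followed by HPLC and the half-life taken from it.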
This is another data set of the same source.

In data set [4] the test system is L1210. Briefly: Number of cells present measured with the Coulter counter at 100 uM conc. Format: functional, Mus musculus. The method, boiled down: (§2)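 L1210 suspension cultures with agent for 30 min or 18 h, then a further 4 h with radiolabelled precursor. Cells were counted by Coulter counter and expressed as R, the count relative to the initial cell number (R = 1.0). R < 1.0 means a fall below the starting number; R > 1.0 means proliferation.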

The subject of data set [5] is L1210. Briefly: percent synthesis of protein in L1210 cells when incubated with the compound for 18 h uusing [3H]L-Leu as radioligand at 50 uM conc. Format: functional, Mus musculus. The method in brief: (§3)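 Protein synthesis in L1210 suspension cultures preincubated with agent for 30 min or 18 h. [4,5-3H]-L-leucine was then added, and incorporation into protein was sampled hourly over 4 h. Values are 4-h incorporation as % of untreated control.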

Data set [6] relates to L1210. The data set is described as follows: percent synthesis of DNA in L1210 cells when incubated with the compound for 30 min using […] as radioligand at 50 uM conc. Format: functional, Mus musculus. The method, boiled down: (§4)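 DNA synthesis in L1210 suspension cultures preincubated with agent for 30 min or 18 h. [3H]dThd was then added to the medium, and incorporation into DNA was sampled at 1-h intervals over 4 h. Values are for the 4-h labelling period, as % of untreated control.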

The test system of data set [7] is L1210. Briefly: Number of cells present measured with the Coulter counter at 50 uM conc. Format: functional, Mus musculus. The method in brief:
as §2

Data set [8] has as its system L1210. The data set is described as follows: Size distribution of cells at 25 uM conc. Format: functional, Mus musculus. The method, boiled down: (§5)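 L1210 suspension cultures with agent for 30 min or 18 h, then a 4-h labelling period. Size distribution was measured on a Model ZH Coulter Counter. The value is the instrument setting at the peak of cell size; higher settings mean larger cells.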

Data set [9] concerns L1210. Briefly: Number of cells present measured with the Coulter counter at 25 uM conc. Format: functional, Mus musculus. The method in brief:
as §2

Data set [10] deals with L1210. The data set is described as follows: percent synthesis of RNA in L1210 cells when incubated with compound for 30 min using [3H]dThd as radioligand at 50 uM conc. Format: functional, Mus musculus. The conditions noted are these: in the assay text read “[5-3H]Urd” for “[3H]dThd”. The method in brief: (§6)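 RNA synthesis in L1210 suspension cultures preincubated with agent for 30 min or 18 h. [5-3H]Urd was then added, and incorporation into RNA was sampled hourly over 4 h. Values are 4-h incorporation as % of untreated control.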

For data set [11], the system named is L1210. Briefly: percent synthesis of DNA in L1210 cells when incubated with the compound for 18 h using […] as radioligand at 25 uM conc. Format: functional, Mus musculus. The method, boiled down: as §4
Data set [12] deals with L1210. Briefly: percent synthesis of RNA in L1210 cells when incubated with compound for 30 min using […] as radioligand at 100 uM conc. Format: functional, Mus musculus. The method, boiled down: as §6
Data set [13] deals with L1210. Briefly: Size distribution of cells at 100 uM conc. Format: functional, Mus musculus. The method in brief:
as §5

Data set [14] has as its system L1210. Briefly: Size distribution of cells at 50 uM conc. Format: functional, Mus musculus. The method, boiled down:
as §5

Data set [15] deals with L1210. Briefly: percent synthesis of RNA in L1210 cells when incubated with compound for 18 hr using […] as radioligand at 25 uM conc. Format: functional, Mus musculus. The method in brief:
as §6

In data set [16] the test system is L1210. The data set is described as follows: percent synthesis of DNA in L1210 cells when incubated with the compound for 18 h using […] as radioligand at 50 uM conc. Format: functional, Mus musculus. The method in brief: as §4
Data set [17] deals with L1210. The data set is described as follows: percent synthesis of RNA in L1210 cells when incubated with compound for 18 hr using […] as radioligand at 50 uM conc. Format: functional, Mus musculus. The method in brief: as §6
The test system of data set [18] is L1210. The data set is described as follows: percent synthesis of protein in L1210 cells when incubated with the compound for 30 min using [3H]L-Leu as radioligand at 50 uM conc. Format: functional, Mus musculus. The method, boiled down: as §3
The test system of data set [19] is L1210. The data set is described as follows: percent synthesis of DNA in L1210 cells when incubated with the compound for 30 min using […] as radioligand at 100 uM conc. Format: functional, Mus musculus. The method in brief: as §4

Turning to `CCN(N=O)C(=O)NCC1OC(n2cc(C)c(=O)[nH]c2=O)CC1O` (stereo unspecified), the IC50 in the data set on L1210 [1] and in the data set on HEp-2 was over 87 µM in each case. Besides, the ILS at 200 mg/kg with Mus musculus worked out at 0%. The half-life in [2] is 1140 min.

`Cc1cn(C2CC(O)C(C(=O)Nc3ccc(NC(=O)N(C)N=O)cc3)O2)c(=O)[nH]c1=O` (stereo unspecified): the results for the IC50 in the data set with L1210 [1] and in the data set on HEp-2 were over 90 µM and 46 µM, respectively. Also, the increase in life span (ILS) at 200 mg/kg with Mus musculus worked out at 79%. Moreover, in data set [2], the half-life was 24 min.

In data set [3], `O=NN(CCCl)C(=O)N[C@H]1C(O)O[C@H](CO)[C@@H](O)[C@@H]1O` (stereo partly specified) [CHLOROZOTOCIN] returned a T1/2 of 52.5 min.

Turning to `O=NN(CCCl)C(=O)NC1CCCCC1` [LOMUSTINE], the Cell no in the data set with L1210 [4] was 1 and 0.42; with L1210 [7], 1 and 0.53; in the data set on L1210 [9] it was 1.02 and 0.48. The Control was 584% in the data set on L1210 [5]; 75% in the data set with L1210 [6]; 121% in the data set with L1210 [10]; 88% and 139% in the data set on L1210 [11]; 101% and 246% with L1210 [12]; 106% and 282% in the data set on L1210 [15]. For the same compound, the Control is 143% with L1210 [16]; 393% in the data set on L1210 [17]; 79% with L1210 [18]; 46% and 131% with L1210 [19]. Further, the Cell size with L1210 [8] is 67.5 and 90; in the data set with L1210 [13], 65 and 85; in the data set with L1210 [14], 62.5 and 90.

Compound `CN(N=O)C(N)=O` [N-METHYL-N-NITROSUREA] displayed a T1/2 in data set [3] of 52.5 min.

What is called ILS is how much longer treated animals lived than controls. Read a high ILS as a large benefit in survival. Broadly, the half-life is how long it takes for the measured level to halve. Read a low half-life as rapid decline.
